Source: PubChem (several laboratories)
STAT3 act – IL-6 driven STAT3 reporter potentiators, primary screen, U3A cells, luciferase, luminescence, MLSCN library; IL-6 STAT3-luciferase reporter; 100% = signal with IL-6 EC80 alone; activation (% of control), % at 5.6 µM; 0.91% of 190,000 active;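 active means activation above the screen-wide mean of compound activation plus 3 SD, cut at about 130% in these data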
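Material: STAT3-luciferase reporter U3A cells; Probe or stimulus: IL-6 (33 ng/mL); Incubation: compound pre-incubation 1 h before IL-6, then 6 h stimulation at 37 °C; Technique: luminescence from STAT3-driven luciferase reporter; Evaluation: % activation versus median of IL-6-stimulated wells; Controls: IL-6-only high control.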
FLuc act counter – FLuc activators, initial screening, artefact control for FLuc-dependent activation tests, biochemical, ATPlite luminescence | Luciferin 4-monooxygenase (Photinus pyralis), P08659 | ATPlite luciferase biochemical, 10 min; 0 = ATP-free wells, 1 = DMSO control | activation factor at 10 µM | 200,000 tested, under 10 active;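 active means luciferase activation factor, scaled between plate controls, of at least 2 with compound at 10 µM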
Target sequence (P08659 whole entry, looked up): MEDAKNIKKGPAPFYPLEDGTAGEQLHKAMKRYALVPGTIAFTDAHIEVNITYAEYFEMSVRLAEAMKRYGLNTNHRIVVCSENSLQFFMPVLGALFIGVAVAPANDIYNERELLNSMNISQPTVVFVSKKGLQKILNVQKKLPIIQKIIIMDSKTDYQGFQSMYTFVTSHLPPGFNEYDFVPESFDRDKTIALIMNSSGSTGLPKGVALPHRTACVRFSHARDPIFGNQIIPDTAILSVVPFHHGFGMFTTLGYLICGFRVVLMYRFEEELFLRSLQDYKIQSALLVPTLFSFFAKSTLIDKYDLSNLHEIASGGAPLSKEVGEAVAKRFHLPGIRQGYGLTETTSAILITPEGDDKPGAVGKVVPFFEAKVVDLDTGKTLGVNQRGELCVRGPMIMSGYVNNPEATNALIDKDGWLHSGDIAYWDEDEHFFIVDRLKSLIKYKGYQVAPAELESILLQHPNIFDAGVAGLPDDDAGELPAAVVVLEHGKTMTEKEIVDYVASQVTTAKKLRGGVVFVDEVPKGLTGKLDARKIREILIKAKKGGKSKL
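assay system = Luciferase/luciferin detection reagent, cell-free biochemical luciferase assay | also added = ATP substrate | times = 10 min post-reagent at room temperature | measured by = luminescence from luciferase reaction | measure = luciferase activation, seen as luminescence increase over controls | benchmarks = low control with PBS replacing ATP, high control enzyme plus ATP without compound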
STAT3 inh – IL-6 driven STAT3 reporter inhibitors, primary screen, U3A cells, luciferase, luminescence, MLSCN library | IL-6 STAT3-luciferase reporter; host cell line lacks STAT1 | inhibition, % at 5.5 µM | 0.89% of 190,000 active | AID 862, 2007;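 active means inhibition above the mean inhibition across all screened compounds plus 3 SD, cut at about 44% in these data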
FLuc inh counter – firefly luciferase enzyme inhibitors, primary screen, artefact control for luciferase-based inhibitor screens, biochemical, luminescence, ATPLite. 10 min. inhibition, % at 10 µM. 1.5% of 200,000 active;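 active means inhibition above about 50% when tested at 10 µM, limit read from the data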
STAT1 act – STAT1 signaling activators, primary screen, cell-based, HTS, luciferase reporter; NIH 3T3 STAT1-luciferase reporter, IFN-gamma, luminescence; 100% = IFN-gamma alone, no compound; activation (% of control), % at 5.5 µM; 2.6% of 200,000 active; AID 932, 2007;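 active means activation above the screen-wide mean activation plus 3 SD, cut at about 130% in these data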
STAT1 blocker – STAT1 signaling inhibitors, primary screen, cell-based, HTS, luciferase reporter | inhibition, % at 5.5 µM | AID 920, 2007 | NIH 3T3 STAT1-luciferase reporter, IFN-gamma, luminescence | 0.35% of 200,000 active;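 active means inhibition above a set limit, the mean inhibition across all tested compounds plus 3 SD, cut at about 34% in these data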
A number is an active result. Shown are actives, neighbours in structure and some others; about 4.9% of the full set was active somewhere.

What do the screens show for `Cc1cc(C(=O)Cn2nc(C(=O)O)c3ccccc3c2=O)c(C)n1-c1ccccc1`?
STAT3 act: inactive; FLuc act counter: inactive; STAT3 inh: inactive; FLuc inh counter: 91.8; STAT1 act: inactive; STAT1 blocker: inactive

Results for C/C(=N\NC(=O)c1ccc(Cl)c(S(=O)(=O)Nc2ccccc2Cl)c1)c1ccncc1 ?
STAT3 act: inactive; FLuc act counter: inactive; STAT3 inh: inactive; FLuc inh counter: inactive; STAT1 act: inactive; STAT1 blocker: inactive

Results for CCc1ccc(NC(=O)Nc2cccs2)cc1 ?
STAT3 act: inactive; FLuc act counter: inactive; STAT3 inh: inactive; FLuc inh counter: 85; STAT1 act: 134; STAT1 blocker: inactive

How did Cc1nc2ccccc2c2oc(C(=O)N3CCc4ccccc43)cc12 do in these assays?
FLuc act counter: inactive; FLuc inh counter: inactive; STAT1 act: inactive; STAT1 blocker: inactive

What do the screens show for `CCN1CCN(CC(=O)c2c[nH]c3ccccc23)CC1`?
STAT3 act: 133.1; FLuc act counter: inactive; STAT3 inh: inactive; FLuc inh counter: inactive; STAT1 act: inactive; STAT1 blocker: inactive

How did c1csc(-c2noc(COc3ccc4c(c3)CCCC4)n2)c1 do in these assays?
STAT3 act: inactive; FLuc act counter: inactive; STAT3 inh: inactive; FLuc inh counter: inactive; STAT1 act: 132.1; STAT1 blocker: inactive

What do the screens show for `Clc1ccc(/C=C/c2ncc3ccccn23)cc1`?
STAT3 act: inactive; FLuc act counter: inactive; STAT3 inh: inactive; FLuc inh counter: 67; STAT1 act: 144; STAT1 blocker: inactive

What do the screens show for `O=C(O)/C=C/c1ccc2ccccc2n1`?
STAT3 act: inactive; FLuc act counter: inactive; STAT3 inh: inactive; FLuc inh counter: inactive; STAT1 act: inactive; STAT1 blocker: inactive

How did COc1cccc(/C(N)=N/OC(=O)Cc2ccccc2[N+](=O)[O-])c1 do in these assays?
STAT3 act: inactive; FLuc act counter: inactive; STAT3 inh: inactive; FLuc inh counter: inactive; STAT1 act: 130.3; STAT1 blocker: inactive

What do the screens show for `CC(=O)Nc1cccc(/C(C)=N/NC(=O)c2ccc(CN3CCOCC3)cc2)c1`?
STAT3 act: inactive; FLuc act counter: inactive; STAT3 inh: inactive; FLuc inh counter: inactive; STAT1 act: inactive; STAT1 blocker: inactive

Results for COc1ccc(NC(=O)Nc2cccs2)cc1OC ?
STAT3 act: inactive; FLuc act counter: inactive; STAT3 inh: inactive; FLuc inh counter: inactive; STAT1 act: inactive; STAT1 blocker: inactive

What do the screens show for `O=C(NC(=S)N1CCc2ccccc21)c1ccccc1Br`?
STAT3 act: inactive; FLuc act counter: inactive; STAT3 inh: inactive; FLuc inh counter: inactive; STAT1 act: inactive; STAT1 blocker: inactive

Results for CC(C)C/C=C1\CCc2c([nH]c3ccccc23)C1=O ?
STAT3 act: inactive; FLuc act counter: inactive; STAT3 inh: inactive; FLuc inh counter: inactive; STAT1 act: 143; STAT1 blocker: inactive

What do the screens show for `Fc1ccccc1-c1nc(-c2ccccc2)no1`?
STAT3 act: inactive; FLuc act counter: inactive; STAT3 inh: inactive; FLuc inh counter: 60; STAT1 act: 130; STAT1 blocker: inactive

What do the screens show for `CCN1CCN(C(=O)c2ccc(-c3nc4ccccc4s3)s2)CC1`?
STAT3 act: inactive; FLuc act counter: inactive; STAT3 inh: inactive; FLuc inh counter: inactive; STAT1 act: 129.6; STAT1 blocker: inactive

How did Cc1ccc(Nc2ncccc2C(=O)O)cc1C do in these assays?
STAT3 act: inactive; FLuc act counter: inactive; STAT3 inh: inactive; FLuc inh counter: inactive; STAT1 act: inactive; STAT1 blocker: inactive

What do the screens show for `O=C1CN(CC(=O)Nc2cccc(Cl)c2Cl)c2ccccc2N1`?
STAT3 act: 149; FLuc act counter: inactive; STAT3 inh: inactive; FLuc inh counter: inactive; STAT1 act: inactive; STAT1 blocker: inactive

How did Cc1ccc(N2C(=O)C3C4C=CC(CNC(=S)Nc5cccc(Cl)c5)(O4)C3C2=O)cc1 (stereo not given) do in these assays?
STAT3 act: inactive; FLuc act counter: inactive; STAT3 inh: inactive; FLuc inh counter: inactive; STAT1 act: inactive; STAT1 blocker: inactive

What do the screens show for `Cc1cc(C(F)F)nn1CC(=O)NC1C(=O)N2C(C(=O)O)=C(CSc3nnnn3C)CSC12` (stereo not given)?
STAT3 act: inactive; FLuc act counter: inactive; STAT3 inh: inactive; FLuc inh counter: inactive; STAT1 act: inactive; STAT1 blocker: inactive

Results for CSc1ccc(/C=N/n2c(C)cc(C)cc2=O)cc1 ?
STAT3 act: inactive; FLuc act counter: inactive; STAT3 inh: inactive; FLuc inh counter: inactive; STAT1 act: 130.5; STAT1 blocker: inactive

How did N/C(=N\OC(=O)COc1ccc(Br)cc1Cl)c1cccnc1 do in these assays?
STAT3 act: inactive; FLuc act counter: inactive; STAT3 inh: inactive; FLuc inh counter: inactive; STAT1 act: inactive; STAT1 blocker: inactive

What do the screens show for `CCCNC(=O)c1noc2c1CCc1cc(OC)ccc1-2`?
STAT3 act: inactive; FLuc act counter: inactive; STAT3 inh: inactive; FLuc inh counter: 78; STAT1 act: inactive; STAT1 blocker: inactive

What do the screens show for `Cc1ccc(/C=C/C(=O)NCc2cccs2)o1`?
STAT3 act: inactive; FLuc act counter: inactive; STAT3 inh: inactive; FLuc inh counter: inactive; STAT1 act: inactive; STAT1 blocker: inactive

Results for Cc1ccc(NC2=C(N3CCOCC3)C(=O)c3ccccc3C2=O)cc1 ?
STAT3 act: inactive; FLuc act counter: inactive; STAT3 inh: inactive; FLuc inh counter: 56.0; STAT1 act: inactive; STAT1 blocker: inactive

What do the screens show for `Cc1ccc2nc3ccc(N4CCCCCCC4)nn3c(=O)c2c1`?
STAT3 act: inactive; FLuc act counter: inactive; STAT3 inh: inactive; FLuc inh counter: 62.3; STAT1 act: 143.6; STAT1 blocker: inactive

How did Cc1cc(-c2cccs2)n[nH]1 do in these assays?
STAT3 act: inactive; FLuc act counter: inactive; STAT3 inh: inactive; FLuc inh counter: inactive; STAT1 act: inactive; STAT1 blocker: inactive

What do the screens show for `Cc1cc(C(=O)NCC(=O)OCC(=O)NCCc2ccccc2)ccc1[N+](=O)[O-]`?
STAT3 act: inactive; FLuc act counter: inactive; STAT3 inh: inactive; FLuc inh counter: inactive; STAT1 act: inactive; STAT1 blocker: inactive

Results for CC(Oc1ccc2c(-c3ccccc3)cc(=O)oc2c1)C(=O)O (stereo not given) ?
STAT3 act: inactive; FLuc act counter: inactive; STAT3 inh: inactive; FLuc inh counter: inactive; STAT1 act: inactive; STAT1 blocker: inactive

How did Clc1ccc(-c2nnc(-c3ccccc3)c(N3CCSCC3)n2)cc1 do in these assays?
STAT3 act: inactive; FLuc act counter: inactive; STAT3 inh: inactive; FLuc inh counter: inactive; STAT1 act: inactive; STAT1 blocker: inactive
